Data taken from ChEMBL document CHEMBL1153954, “Promiscuous aggregate-based inhibitors promote enzyme unfolding” (J Med Chem, 2009).
The source made the active and inactive calls. The calls are words filed in the database; no cut-off is given here.

Tests used:
[1] = target: AmpC (Escherichia coli) (UniProt Q83TT7); assay: (§1) Aggregation based inhibition of Escherichia coli AmpC assessed as solvent accessibility of AmpC peptide fragment spanning 42-56 amino acid sequence by measuring ratio of side chain surface area to random coil values per amino acid reside by hydrogen-deuterium exchange mass spectrometry relative to control; design: scale not given: the % may be the effect or the level left
In short: (§2)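 Side-chain solvent accessibility per peptide was calculated from the structure with a 1.4 Å probe radius and default atomic radii and solvation parameters. Each value is the average over residues of the side-chain surface area relative to its random-coil value. Above 50% is exposed; below 20% is buried.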

[2] = target: AmpC (Escherichia coli) (UniProt Q83TT7); assay: as §1, with “109-128” for “42-56”; design: scale not given: the % may be the effect or the level left; in short: as §2
[3] = target: AmpC (Escherichia coli) (UniProt Q83TT7); assay: Aggregation based inhibition of Escherichia coli AmpC assessed as increase in deuteration of AmpC peptide fragment spanning 336-350 amino acid sequence after 8 hrs by hydrogen-deuterium exchange mass spectrometry relative to control
In short: (§3)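 AmpC β-lactamase diluted from a 215 μM stock (50 mM KPi, pH 7.0) into deuterated 50 mM MOPS in D2O, pH 7.0. Final enzyme was 0.16 μM with 100 μM aggregator (0.5% DMSO) or 16 μM without. Aggregate samples were centrifuged 16000g for 5 min and the pellet kept. Triton X-100 was added to release enzyme. Samples were quenched with ice-cold 0.1% TFA pH 2.5, digested on immobilized pepsin 5 min on ice, then analysed by chilled fast-gradient LC-MS. Deuterium uptake is centroid mass shift versus the undeuterated control, not corrected for back exchange. Ratio is inhibited over uninhibited, from three replicates.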

[4] = target: AmpC (Escherichia coli) (UniProt Q83TT7); assay: Aggregation based inhibition of Escherichia coli AmpC assessed as increase in deuteration of AmpC peptide fragment spanning 105-128 amino acid sequence after 8 hrs by hydrogen-deuterium exchange mass spectrometry relative to control; in short: as §3
[5] = target: AmpC (Escherichia coli) (UniProt Q83TT7); assay: Aggregation based inhibition of Escherichia coli AmpC assessed as increase in deuteration of AmpC peptide fragment spanning 8-18 amino acid sequence after 10 mins by hydrogen-deuterium exchange mass spectrometry relative to control; in short: as §3
[6] = target: AmpC (Escherichia coli) (UniProt Q83TT7); assay: as §1, with “243-250” for “42-56”; design: scale not given: the % may be the effect or the level left; in short: as §2
[7] = target: AmpC (Escherichia coli) (UniProt Q83TT7); assay: Aggregation based inhibition of Escherichia coli AmpC assessed as increase in deuteration of AmpC peptide fragment spanning 132-146 amino acid sequence after 8 hrs by hydrogen-deuterium exchange mass spectrometry relative to control; in short: as §3
[8] = target: AmpC (Escherichia coli) (UniProt Q83TT7); assay: Aggregation based inhibition of Escherichia coli AmpC assessed as increase in deuteration of AmpC peptide fragment spanning 291-322 amino acid sequence after 8 hrs by hydrogen-deuterium exchange mass spectrometry relative to control; in short: as §3
[9] = target: AmpC (Escherichia coli) (UniProt Q83TT7); assay: Aggregation based inhibition of Escherichia coli AmpC assessed as increase in deuteration of AmpC peptide fragment spanning 132-146 amino acid sequence after 10 mins by hydrogen-deuterium exchange mass spectrometry relative to control; in short: as §3
[10] = target: AmpC (Escherichia coli) (UniProt Q83TT7); assay: Aggregation based inhibition of Escherichia coli AmpC assessed as increase in deuteration of AmpC peptide fragment spanning 243-250 amino acid sequence after 8 hrs by hydrogen-deuterium exchange mass spectrometry relative to control; in short: as §3
[11] = target: AmpC (Escherichia coli) (UniProt Q83TT7); assay: Aggregation based inhibition of Escherichia coli AmpC assessed as increase in deuteration of AmpC peptide fragment spanning 291-322 amino acid sequence after 10 mins by hydrogen-deuterium exchange mass spectrometry relative to control; in short: as §3
[12] = target: AmpC (Escherichia coli) (UniProt Q83TT7); assay: Aggregation based inhibition of Escherichia coli AmpC assessed as increase in deuteration of AmpC peptide fragment spanning 8-18 amino acid sequence after 1 hr by hydrogen-deuterium exchange mass spectrometry relative to control; in short: as §3
[13] = target: AmpC (Escherichia coli) (UniProt Q83TT7); assay: Aggregation based inhibition of Escherichia coli AmpC assessed as increase in deuteration of AmpC peptide fragment spanning 243-250 amino acid sequence after 10 mins by hydrogen-deuterium exchange mass spectrometry relative to control; in short: as §3
[14] = target: AmpC (Escherichia coli) (UniProt Q83TT7); assay: Aggregation based inhibition of Escherichia coli AmpC assessed as increase in deuteration of AmpC peptide fragment spanning 271-289 amino acid sequence after 1 hr by hydrogen-deuterium exchange mass spectrometry relative to control; in short: as §3
[15] = target: AmpC (Escherichia coli) (UniProt Q83TT7); assay: Aggregation based inhibition of Escherichia coli AmpC assessed as increase in deuteration of AmpC peptide fragment spanning 109-128 amino acid sequence after 10 mins by hydrogen-deuterium exchange mass spectrometry relative to control; in short: as §3
[16] = target: AmpC (Escherichia coli) (UniProt Q83TT7); assay: Aggregation based inhibition of Escherichia coli AmpC assessed as increase in deuteration of AmpC peptide fragment spanning 271-289 amino acid sequence after 10 mins by hydrogen-deuterium exchange mass spectrometry relative to control; in short: as §3
[17] = target: AmpC (Escherichia coli) (UniProt Q83TT7); assay: Aggregation based inhibition of Escherichia coli AmpC assessed as increase in deuteration of AmpC peptide fragment spanning 323-332 amino acid sequence after 8 hrs by hydrogen-deuterium exchange mass spectrometry relative to control; in short: as §3
[18] = target: AmpC (Escherichia coli) (UniProt Q83TT7); assay: Aggregation based inhibition of Escherichia coli AmpC assessed as increase in deuteration of AmpC peptide fragment spanning 42-56 amino acid sequence after 8 hrs by hydrogen-deuterium exchange mass spectrometry relative to control; in short: as §3
[19] = target: AmpC (Escherichia coli) (UniProt Q83TT7); assay: Aggregation based inhibition of Escherichia coli AmpC assessed as increase in deuteration of AmpC peptide fragment spanning 323-332 amino acid sequence after 1 hr by hydrogen-deuterium exchange mass spectrometry relative to control; in short: as §3
[20] = target: AmpC (Escherichia coli) (UniProt Q83TT7); assay: as §1, with “8-18” for “42-56”; design: scale not given: the % may be the effect or the level left; in short: as §2
[21] = target: AmpC (Escherichia coli) (UniProt Q83TT7); assay: as §1, with “291-322” for “42-56”; design: scale not given: the % may be the effect or the level left; in short: as §2
[22] = target: AmpC (Escherichia coli) (UniProt Q83TT7); assay: Aggregation based inhibition of Escherichia coli AmpC assessed as increase in deuteration of AmpC peptide fragment spanning 8-18 amino acid sequence after 8 hrs by hydrogen-deuterium exchange mass spectrometry relative to control; in short: as §3
[23] = target: AmpC (Escherichia coli) (UniProt Q83TT7); assay: Aggregation based inhibition of Escherichia coli AmpC assessed as increase in deuteration of AmpC peptide fragment spanning 291-322 amino acid sequence after 1 hr by hydrogen-deuterium exchange mass spectrometry relative to control; in short: as §3
[24] = target: AmpC (Escherichia coli) (UniProt Q83TT7); assay: Aggregation based inhibition of Escherichia coli AmpC assessed as increase in deuteration of AmpC peptide fragment spanning 336-350 amino acid sequence after 10 mins by hydrogen-deuterium exchange mass spectrometry relative to control; in short: as §3
[25] = target: AmpC (Escherichia coli) (UniProt Q83TT7); assay: Inhibition of Escherichia coli AmpC assessed as induction of protein unfolding measured by trypsin mediated degradation of compound-AmpC enzyme complex at 100 uM after 4 hrs by gel electrophoresis
In short: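 AmpC (0.5 μM) was preincubated 5 min with or without 100 μM aggregator in 50 mM KPi, pH 7.0, 1% DMSO final. Trypsin (0.01 or 0.025 mg/mL) was then added, and digestion ran at room temperature for 0, 15, 30 min, 1 h or 4 h. Samples were boiled in DTT-containing loading buffer and the AmpC band was followed by SDS-PAGE.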

[26] = target: AmpC (Escherichia coli) (UniProt Q83TT7); assay: Aggregation based inhibition of Escherichia coli AmpC assessed as increase in deuteration of AmpC peptide fragment spanning 42-56 amino acid sequence after 10 mins by hydrogen-deuterium exchange mass spectrometry relative to control; in short: as §3
[27] = target: AmpC (Escherichia coli) (UniProt Q83TT7); assay: as §1, with “271-289” for “42-56”; design: scale not given: the % may be the effect or the level left; in short: as §2
[28] = target: AmpC (Escherichia coli) (UniProt Q83TT7); assay: Aggregation based inhibition of Escherichia coli AmpC assessed as increase in deuteration of AmpC peptide fragment spanning 105-128 amino acid sequence after 10 mins by hydrogen-deuterium exchange mass spectrometry relative to control; in short: as §3
[29] = target: AmpC (Escherichia coli) (UniProt Q83TT7); assay: Aggregation based inhibition of Escherichia coli AmpC assessed as increase in deuteration of AmpC peptide fragment spanning 323-332 amino acid sequence after 10 mins by hydrogen-deuterium exchange mass spectrometry relative to control; in short: as §3
[30] = target: AmpC (Escherichia coli) (UniProt Q83TT7); assay: as §1, with “132-146” for “42-56”; design: scale not given: the % may be the effect or the level left; in short: as §2
[31] = target: AmpC (Escherichia coli) (UniProt Q83TT7); assay: Aggregation based inhibition of Escherichia coli AmpC assessed as increase in deuteration of AmpC peptide fragment spanning 42-56 amino acid sequence after 1 hr by hydrogen-deuterium exchange mass spectrometry relative to control; in short: as §3
[32] = target: AmpC (Escherichia coli) (UniProt Q83TT7); assay: Aggregation based inhibition of Escherichia coli AmpC assessed as increase in deuteration of AmpC peptide fragment spanning 271-289 amino acid sequence after 8 hrs by hydrogen-deuterium exchange mass spectrometry relative to control; in short: as §3
[33] = target: AmpC (Escherichia coli) (UniProt Q83TT7); assay: as §1, with “336-350” for “42-56”; design: scale not given: the % may be the effect or the level left; in short: as §2
[34] = target: AmpC (Escherichia coli) (UniProt Q83TT7); assay: Aggregation based inhibition of Escherichia coli AmpC assessed as increase in deuteration of AmpC peptide fragment spanning 132-146 amino acid sequence after 1 hr by hydrogen-deuterium exchange mass spectrometry relative to control; in short: as §3
[35] = target: AmpC (Escherichia coli) (UniProt Q83TT7); assay: as §1, with “323-332” for “42-56”; design: scale not given: the % may be the effect or the level left; in short: as §2
[36] = target: AmpC (Escherichia coli) (UniProt Q83TT7); assay: as §1, with “105-128” for “42-56”; design: scale not given: the % may be the effect or the level left; in short: as §2
[37] = target: AmpC (Escherichia coli) (UniProt Q83TT7); assay: Aggregation based inhibition of Escherichia coli AmpC assessed as increase in deuteration of AmpC peptide fragment spanning 109-128 amino acid sequence after 1 hr by hydrogen-deuterium exchange mass spectrometry relative to control; in short: as §3
[38] = target: AmpC (Escherichia coli) (UniProt Q83TT7); assay: Aggregation based inhibition of Escherichia coli AmpC assessed as increase in deuteration of AmpC peptide fragment spanning 105-128 amino acid sequence after 1 hr by hydrogen-deuterium exchange mass spectrometry relative to control; in short: as §3
[39] = target: AmpC (Escherichia coli) (UniProt Q83TT7); assay: Aggregation based inhibition of Escherichia coli AmpC assessed as increase in deuteration of AmpC peptide fragment spanning 109-128 amino acid sequence after 8 hrs by hydrogen-deuterium exchange mass spectrometry relative to control; in short: as §3
[40] = target: AmpC (Escherichia coli) (UniProt Q83TT7); assay: Aggregation based inhibition of Escherichia coli AmpC assessed as increase in deuteration of AmpC peptide fragment spanning 336-350 amino acid sequence after 1 hr by hydrogen-deuterium exchange mass spectrometry relative to control; in short: as §3
[41] = target: AmpC (Escherichia coli) (UniProt Q83TT7); assay: Inhibition of Escherichia coli AmpC assessed as induction of protein unfolding measured by trypsin mediated degradation of compound-AmpC enzyme complex at 250 uM after 15 mins by gel electrophoresis
In short: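 AmpC β-lactamase (0.5 μM) in 50 mM KPi, pH 7.0, with or without aggregator at 250 μM (1% DMSO final). Trypsin (0.01 or 0.025 mg/mL) added after 5 min. Digestion ran at room temperature for 0 min to 4 h. Samples were boiled 2 min in DTT-containing loading buffer, run on SDS-PAGE, and the β-lactamase band was scored against compound-free enzyme.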

AmpC (Escherichia coli), sequence (Q83TT7 as listed by the source): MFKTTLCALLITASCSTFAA

CC(=O)c1c(O)c(C)c(O)c(Cc2c(O)c3c(c(C(=O)/C=C/c4ccccc4)c2O)OC(C)(C)C=C3)c1O
Activity [1]: 44.7%
Activity [2]: 36.9%
fold change (FC) [3]: 2
fold change (FC) [4]: 1.8
fold change (FC) [5]: 1.3
Activity [6]: 20.7%
fold change (FC) [7]: 3.4
fold change (FC) [8]: 1.8
fold change (FC) [9]: 2.6
fold change (FC) [10]: 1.7
fold change (FC) [11]: 1.6
fold change (FC) [12]: 2.3
fold change (FC) [13]: 1.2
fold change (FC) [14]: 2.6
fold change (FC) [15]: 1.5
fold change (FC) [16]: 1.4
fold change (FC) [17]: 2.7
fold change (FC) [18]: 1.8
fold change (FC) [19]: 3
Activity [20]: 35.7%
Activity [21]: 22.3%
fold change (FC) [22]: 2.5
fold change (FC) [23]: 2.5
fold change (FC) [24]: 1.7
Activity [25]: Active
fold change (FC) [26]: 1.9
Activity [27]: 40.7%
fold change (FC) [28]: 1.6
fold change (FC) [29]: 1.3
Activity [30]: 34.8%
fold change (FC) [31]: 2.7
fold change (FC) [32]: 1.4
Activity [33]: 21.6%
fold change (FC) [34]: 4.2
Activity [35]: 11.8%
Activity [36]: 31.3%
fold change (FC) [37]: 2.5
fold change (FC) [38]: 2.6
fold change (FC) [39]: 1.6
fold change (FC) [40]: 3.7

O=S(=O)(O)c1cc(O)c(/N=N/c2ccc3ccccc3c2O)c2ccccc12
Activity [41]: Active
